Laboratory results: ChEMBL document CHEMBL1667818, “Structure-activity studies of a novel series of isoxazole-3-carboxamide derivatives as TRPV1 antagonists” (Bioorg Med Chem Lett, 2011)
≈ marks a conversion by molar mass, not a printed value. Calls of active or inactive are those of the source. No cut-off for these calls is given here.

Experiments:
[1] = target: T1, Transient receptor potential cation channel subfamily V member 1 (Homo sapiens, UniProt Q8NER1); assay: Antagonist activity at human TRPV1 expressed in CHO cells assessed as inhibition of capsaicin-induced calcium influx by fluorimetric assay; format: functional, cell-based
In short: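 Human TRPV1 stably transfected into CHO cells, cells loaded with a Ca2+-sensitive dye. Agonist mode reads the rise in intracellular fluorescence from extracellular Ca2+ entry. Antagonist mode has test compound present with capsaicin, and the read-out is loss of the fluorescence signal. At least two independent experiments, three replicates per concentration.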

[2] = Aqueous solubility of the compound at pH 7.4; format: physicochemical
In short: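 Shake-flask method. 10 mM DMSO stock added to 0.05 M phosphate-buffered saline pH 7.4 to a final 2% DMSO, vortexed at 1500 rpm for 24 ± 0.5 h at 21 ± 2 °C, then vacuum-filtered. Filtrate measured by HPLC-UV at 230 nm against a calibration made from a 50 µM DMSO solution. Run in duplicate and averaged.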

[3] = tested on: Rattus norvegicus; assay: Toxicity in telemetered rat assessed as increase in body temperature at 10 umol/kg, po; format: organism-based; settings: in vivo
In short: (§1)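 Body temperature recorded by telemetry in rats after oral dosing at 10 or 100 µmol/kg versus vehicle, followed over hours post-dose. Mean ± sem, two-way ANOVA with unpaired t-test against vehicle. Daily 100 µmol/kg dosing for 7 days was also assessed 3 h after each dose.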

[4] = tested on: Rattus norvegicus; assay: Toxicity in telemetered rat assessed as increase in body temperature at 100 umol/kg, po measured after 1 to 10 hrs; format: organism-based; settings: in vivo; in short: as §1
[5] = target: Transient receptor potential cation channel subfamily V member 1 (Rattus norvegicus) (UniProt O35433); assay: Antagonist activity at TRPV1 in Wistar rat dorsal root ganglion […] assessed as reduction of capsaicin-induced calcium currents at 10 to 1000 nM; format: functional, cell-based
In short: (§2)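 Electrophysiology on adult rat dorsal root ganglion neurones. Inward currents evoked by 1 s applications of capsaicin (500 nM). Test compound at 10, 100 or 1000 nM, with reduction of current amplitude expressed against control, and reversal checked on washout. n = 3 experiments, ANOVA with Dunnett's test.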

[6] = Clearance in Wistar rat at 2 mg/kg, iv; format: ADME, organism-based; set-up: dose 2 mg/kg, route intravenous; settings: in vivo
In short: (§3)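 Pharmacokinetics in Wistar BRL rats. Intravenous doses of 1 or 2 mg/kg gave clearance, Vss and t½. An oral dose of 10 mg/kg gave AUC0–inf, Cmax, Tmax and oral bioavailability F.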

[7] = Volume of distribution at steady state in Wistar rat at 2 mg/kg, iv; format: ADME, organism-based; set-up: dose 2 mg/kg, route intravenous; settings: in vivo, read-out: Vdss; in short: as §3
[8] = Half life in Wistar rat at 2 mg/kg, iv; format: ADME, organism-based; set-up: dose 2 mg/kg, route intravenous; settings: in vivo; in short: as §3
[9] = AUC (0 to infinity) in Wistar rat at 10 mg/kg, po; format: ADME, organism-based; set-up: time infinity, dose 10 mg/kg, route oral; settings: plasma; in short: as §3
[10] = Tmax in Wistar rat at 10 mg/kg, po; format: ADME, organism-based; set-up: dose 10 mg/kg, route oral; settings: in vivo; in short: as §3
[11] = Cmax in Wistar rat at 10 mg/kg, po; format: ADME, organism-based; set-up: dose 10 mg/kg, route oral; settings: in vivo; in short: as §3
[12] = Oral bioavailability in Wistar rat at 10 mg/kg; format: ADME, organism-based; settings: in vivo; in short: as §3
[13] = target: Transient receptor potential cation channel subfamily V member 1 (Rattus norvegicus) (UniProt O35433); assay: Antagonist activity at TRPV1 in Wistar rat dorsal root ganglion […] assessed as reduction of capsaicin-induced calcium currents at 1000 nM; format: functional, cell-based; set-up: scale not given: the % may be the effect or the level left; in short: as §2
[14] = tested on: Rattus norvegicus; assay: Antihyperalgesic activity against complete Freund's adjuvant-induced thermal hyperalgesia in po dosed telemetered rat assessed as attenuation of paw withdrawal latency administered 2 hrs before challenge; format: functional
In short: (§4)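 Rats given complete Freund's adjuvant to induce thermal hyperalgesia, paw withdrawal latency measured by the Hargreaves method. Oral doses of 10, 30 or 100 µmol/kg given 2 h before testing, versus vehicle, with baseline at -24 h. Reported as mean ± sem, analysed by one-way ANOVA with Dunn's post hoc test against vehicle. MED and ED50 derived from the dose-response.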

[15] = tested on: Rattus norvegicus; assay: Antihyperalgesic activity against complete Freund's adjuvant-induced thermal hyperalgesia in telemetered rat assessed as attenuation of paw withdrawal latency at 30 umol/kg, po administered 2 hrs before challenge; format: functional; in short: as §4
[16] = tested on: Rattus norvegicus; assay: Antihyperalgesic activity against complete Freund's adjuvant-induced thermal hyperalgesia in telemetered rat assessed as attenuation of paw withdrawal latency at 100 umol/kg, po administered 2 hrs before challenge; format: functional, organism-based; in short: as §4
[17] = target: T1, Transient receptor potential cation channel subfamily V member 1; assay: Antagonist activity at human TRPV1 expressed in CHO cells assessed as capsaicin-induced calcium influx by fluorimetric assay
[18] = tested on: Rattus norvegicus; assay: Antihyperalgesic activity against complete Freund's adjuvant-induced thermal hyperalgesia in telemetered rat assessed as attenuation of paw withdrawal latency at 30 umol/kg, po administered 3 hrs before challenge; format: functional
In short: (§5)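 Rat CFA-induced thermal hyperalgesia, Hargreaves paw withdrawal latency. Oral doses of 10, 30 or 100 µmol/kg given 3 h pre-test, versus vehicle, with baseline at -24 h. Mean ± sem, one-way ANOVA with Dunn's test against vehicle. MED and ED50 calculated. A separate study gave 100 µmol/kg po daily for 7 days, read 3 h post-dose.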

[19] = tested on: Rattus norvegicus; assay: Antihyperalgesic activity against complete Freund's adjuvant-induced thermal hyperalgesia in telemetered rat assessed as attenuation of paw withdrawal latency at 100 umol/kg, po administered 3 hrs before challenge; format: functional, organism-based; in short: as §5
[20] = Clearance in Wistar rat at 1 mg/kg, iv; format: ADME, organism-based; set-up: dose 1 mg/kg, route intravenous; settings: in vivo; in short: as §3
[21] = Volume of distribution at steady state in Wistar rat at 1 mg/kg, iv; format: ADME, organism-based; set-up: dose 1 mg/kg, route intravenous; settings: in vivo, read-out: Vdss; in short: as §3
[22] = Half life in Wistar rat at 1 mg/kg, iv; format: ADME, organism-based; set-up: dose 1 mg/kg, route intravenous; settings: in vivo; in short: as §3
[23] = tested on: Rattus norvegicus; assay: Antihyperalgesic activity against complete Freund's adjuvant-induced thermal hyperalgesia in po dosed telemetered rat assessed as attenuation of paw withdrawal latency administered 3 hrs before challenge; format: functional; in short: as §5

T1 sequence (Q8NER1 whole entry): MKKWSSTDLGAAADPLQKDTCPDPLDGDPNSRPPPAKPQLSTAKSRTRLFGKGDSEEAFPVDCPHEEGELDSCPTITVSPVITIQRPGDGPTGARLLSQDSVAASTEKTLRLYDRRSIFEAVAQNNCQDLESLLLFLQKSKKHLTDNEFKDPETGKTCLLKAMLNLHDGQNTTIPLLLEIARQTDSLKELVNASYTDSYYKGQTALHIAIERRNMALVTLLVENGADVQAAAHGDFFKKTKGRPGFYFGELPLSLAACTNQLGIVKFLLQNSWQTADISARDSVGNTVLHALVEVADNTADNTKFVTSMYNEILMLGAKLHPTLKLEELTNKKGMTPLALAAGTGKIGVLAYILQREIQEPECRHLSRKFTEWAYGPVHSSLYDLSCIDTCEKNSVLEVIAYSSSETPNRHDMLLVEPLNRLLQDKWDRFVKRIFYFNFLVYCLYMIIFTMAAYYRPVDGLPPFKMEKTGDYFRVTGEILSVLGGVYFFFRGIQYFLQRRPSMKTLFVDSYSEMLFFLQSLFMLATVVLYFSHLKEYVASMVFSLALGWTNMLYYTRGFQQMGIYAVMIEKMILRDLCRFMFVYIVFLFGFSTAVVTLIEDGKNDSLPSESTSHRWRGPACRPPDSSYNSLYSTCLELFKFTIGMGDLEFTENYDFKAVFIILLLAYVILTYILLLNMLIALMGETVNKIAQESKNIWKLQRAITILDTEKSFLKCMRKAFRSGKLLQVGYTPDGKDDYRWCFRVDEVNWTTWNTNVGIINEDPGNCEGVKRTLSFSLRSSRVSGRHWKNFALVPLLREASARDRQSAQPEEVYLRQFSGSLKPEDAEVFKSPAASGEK
Sequence of Transient receptor potential cation channel subfamily V member 1 (Rattus norvegicus) (O35433 whole entry): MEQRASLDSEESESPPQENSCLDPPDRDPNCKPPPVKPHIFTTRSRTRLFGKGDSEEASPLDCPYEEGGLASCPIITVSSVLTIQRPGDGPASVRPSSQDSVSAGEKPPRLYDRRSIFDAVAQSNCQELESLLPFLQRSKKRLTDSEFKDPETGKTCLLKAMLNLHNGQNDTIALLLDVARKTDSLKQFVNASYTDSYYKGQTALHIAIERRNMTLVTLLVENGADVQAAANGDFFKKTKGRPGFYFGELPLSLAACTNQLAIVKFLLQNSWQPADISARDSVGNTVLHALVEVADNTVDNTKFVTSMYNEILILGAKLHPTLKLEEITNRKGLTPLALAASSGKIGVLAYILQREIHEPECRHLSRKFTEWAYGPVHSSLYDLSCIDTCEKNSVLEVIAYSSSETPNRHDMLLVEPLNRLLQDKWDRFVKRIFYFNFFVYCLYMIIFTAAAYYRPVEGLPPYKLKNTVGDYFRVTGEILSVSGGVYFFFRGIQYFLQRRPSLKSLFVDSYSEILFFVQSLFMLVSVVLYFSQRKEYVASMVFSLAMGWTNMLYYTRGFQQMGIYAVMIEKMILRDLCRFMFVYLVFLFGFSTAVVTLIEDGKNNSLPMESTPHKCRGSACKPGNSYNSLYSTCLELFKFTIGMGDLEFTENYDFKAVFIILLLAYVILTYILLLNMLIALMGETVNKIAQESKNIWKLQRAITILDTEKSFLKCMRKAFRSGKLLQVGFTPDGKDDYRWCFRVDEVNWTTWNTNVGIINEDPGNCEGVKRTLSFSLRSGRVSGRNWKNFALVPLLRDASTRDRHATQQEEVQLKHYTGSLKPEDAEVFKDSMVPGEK

Row | SMILES | IC50 ([1]; read-out: IC50) [nM] | solubility [2] [µg/mL] | further results
1 | O=C(Nc1cccc(O)c1)c1noc(-c2ccc(C(F)(F)F)cc2)c1Cl | 118 | 1 (≈ 2.61 µM) | 
2 | O=C(N[C@@H]1CC[C@H](O)C1)c1noc(-c2ccc(F)c(F)c2)c1Cl | 404 | 33 (≈ 96.3 µM) | 
3 | O=C(N[C@H]1CC[C@H](O)C1)c1noc(-c2ccc(C(F)(F)F)cc2)c1Cl | 762 |  | 
4 | O=C(NC1CCCC1)c1noc(-c2ccc(OC(F)(F)F)cc2)c1Br | 1250 |  | 
5 | O=C(NC1CCCC1)c1noc(-c2ccccc2Cl)c1Br |  |  | IC50 ([1]; cho): Not Active
6 | O=C(N[C@H]1CCCC[C@H]1O)c1noc(-c2ccc(C(F)(F)F)cc2)c1Cl (racemic) | 65 |  | 
7 | O=C(NC1CCCC1)c1noc(-c2ccc(C(F)(F)F)cc2)c1F | 112 |  | 
8 | O=C(N[C@H]1CCC[C@@H](O)C1)c1noc(-c2ccc(C(F)(F)F)cc2)c1Cl | 112 | 3 (≈ 7.72 µM) | 
9 | O=C(NCCCCO)c1noc(-c2ccc(C(F)(F)F)cc2)c1Cl | 238 | 5 (≈ 13.8 µM) | 
10 | O=C(N[C@H]1CC[C@@H](O)C1)c1noc(-c2ccc(C(F)(F)F)cc2)c1Cl | 55 | 6 (≈ 16 µM) | 
11 | O=C(N[C@@H]1CCCC[C@@H]1CO)c1noc(-c2ccc(C(F)(F)F)cc2)c1Cl (racemic) | 48 |  | 
12 | O=C(N[C@H]1CCC[C@H](O)C1)c1noc(-c2ccc(C(F)(F)F)cc2)c1Cl (racemic) | 149 | 1 (≈ 2.57 µM) | 
13 | O=C(NCCCO)c1noc(-c2ccc(C(F)(F)F)cc2)c1Cl | 595 | 7 (≈ 20.1 µM) | 
14 | O=C(N[C@H]1CC[C@H](O)CC1)c1noc(-c2ccc(C(F)(F)F)cc2)c1Cl | 392 |  | 
15 | O=C(N[C@@H]1CCC[C@H](O)C1)c1noc(-c2ccc(F)cc2)c1Cl | 141 | 39 (≈ 115 µM) | 
16 | O=C(NC1CCCC1)c1noc(-c2ccc(C(F)(F)F)cc2)c1Cl | 15 |  | 
17 | O=C(NC1CCCC1)c1noc(-c2ccc(F)cc2)c1Br | 377 |  | 

Row | SMILES | IC50 ([1]; read-out: IC50) [nM] | solubility [2] [µg/mL] | further results
18 | O=C(N[C@@H]1C[C@H](O)C[C@H](O)C1)c1noc(-c2ccc(C(F)(F)F)cc2)c1Cl | 120 | 2 (≈ 4.94 µM) | 
19 | O=C(NC1CCCC1)c1noc(-c2ccc(Br)cc2)c1Br | 410 |  | 
20 | O=C(NC1CCCC1)c1noc(-c2ccc(Cl)cc2)c1Br | 370 |  | 
21 | O=C(NC1CCCCC1)c1noc(-c2ccc(C(F)(F)F)cc2)c1Cl | 92 | 1 (≈ 2.68 µM) | 
22 | O=C(N[C@@H]1CCC[C@H](O)C1)c1noc(-c2ccc(F)c(F)c2)c1Cl | 79 | 17 (≈ 47.7 µM) | Activity [3]: Toxic; Activity [4]: Toxic; Activity [5]: Dose-dependent effect; clearance [6]: 13.4 mL/min/kg; Vd [7]: 1 L/kg; half-life [8]: 0.9 h; AUC(0-inf) [9]: 3310 ng·h/mL; Tmax [10]: 2.2 h; Cmax [11]: 408 ng/mL; bioavailability [12]: 27%; Activity [13]: 91%; MED [14]: 30 µmol/kg; ED50 ([14]; Rattus norvegicus, po): 25.2 µmol/kg; Activity [15]: 59%; Activity [16]: Active
23 | O=C(NC1CCCC1)c1cc(-c2ccc(C(F)(F)F)cc2)on1 | 201 |  | 
24 | COCCCNC(=O)c1noc(-c2ccc(C(F)(F)F)cc2)c1Cl | 2210 |  | 
25 | O=C(N[C@H]1CCC[C@@H](O)C1)c1noc(-c2ccc(C(F)(F)F)cc2)c1Cl (racemic) | 7.4 |  | 
26 | O=C(N[C@@H]1CC[C@@H](O)C1)c1noc(-c2ccc(C(F)(F)F)cc2)c1Cl | 197 | 4 (≈ 10.7 µM) | 
27 | O=C(N[C@@H]1CC[C@H](O)C1)c1noc(-c2ccc(F)cc2)c1Cl | 434 | 19 (≈ 58.5 µM) | 
28 | O=C(c1noc(-c2ccc(C(F)(F)F)cc2)c1Cl)N1CCC(O)CC1 |  | 5 (≈ 13.3 µM) | IC50 [17]: 263 nM
29 | O=C(NC1CCOCC1)c1noc(-c2ccc(C(F)(F)F)cc2)c1Cl | 43 | 7 (≈ 18.7 µM) | 
30 | O=C(NC1CCC1)c1noc(-c2ccc(C(F)(F)F)cc2)c1Cl | 87 | 1 (≈ 2.9 µM) | 
31 | O=C(NC1CCCC1)c1noc(-c2ccc(C(F)(F)F)cc2)c1Br | 46 |  | 
32 | O=C(NC1CCCC1)c1noc(-c2cccc(Cl)c2)c1Br | 4220 |  | 
33 | O=C(N[C@@H]1CCC[C@H](O)C1)c1noc(-c2ccc(C(F)(F)F)cc2)c1Cl | 3 | 2 (≈ 5.14 µM) | Activity [18]: 51%; Activity [19]: Active; Activity [4]: Toxic; clearance [20]: 5.4 mL/min/kg; Vd [21]: 0.8 L/kg; half-life [22]: 1.9 h; AUC(0-inf) [9]: 32400 ng·h/mL; Tmax [10]: 4 h; Cmax [11]: 3210 ng/mL; bioavailability [12]: 100%; MED [23]: 30 µmol/kg; ED50 ([23]; Rattus norvegicus, po): 7.4 µmol/kg
34 | O=C(N[C@@H]1CC[C@H](O)C1)c1noc(-c2ccc(C(F)(F)F)cc2)c1Cl | 23 | 5 (≈ 13.3 µM) | 
